This is an account of results in the EternaBench riboswitch data.

For the series, the system named is MS2 coat protein. Nature of the series: apparent Kd, MS2 coat protein; higher = weaker binding; RNA-MaP array; FMN 200 µM where present. In outline: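 On Illumina sequencing-chip clusters, designs were transcribed by stalled E. coli RNA polymerase and titrated with SNAP-549-labelled MS2 coat protein (0.7 or 1.5 nM, doubling to 3 µM), without and then with constant ligand, in 100 mM Tris-HCl pH 7.5, 80 mM KCl, 4 mM MgCl2, BSA, DTT, yeast tRNA and Tween-20. Apparent Kd is the median of filtered per-cluster curve fits to green signal normalised to red-channel RNA signal and control-cluster median Fmax.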

Where [1] appears, read: designed as: OFF switch for flavin mononucleotide, no ligand.
The mark [2] stands for this setting: ligand present: flavin mononucleotide, designed as: OFF switch for flavin mononucleotide.
The mark [3] stands for this setting: designed as: ON switch for flavin mononucleotide, no ligand.
[4] abbreviates: ligand present: flavin mononucleotide, designed as: ON switch for flavin mononucleotide.

In general, apparent Kd refers to the concentration giving half-maximal binding under the conditions of the assay. As for “UAUAUAUAGUAAGGAUAUGUAUAUAUUUUAGAAACAGAAGGUACUGACAUGAGGAUCACCCAUGUUUUAGUGUGGGCAUGUAGA”, the “apparent Kd” value by setting is: under setting [1], 69.2 nM; under setting [2], 89.7 nM.

Turning to “CCUCCACAUGAGGAUCACCCAUGUCAGGAUAUCGUGUGUGCGUUUUCGGUCUUUCGUGCGAGAAGGGACGUCUG”, the “apparent Kd” value came out at 68.7 nM under setting [1] and 62.9 nM under setting [2].

Regarding “UGCGAACAGGCUAACAUGAGGAUCACCCAUGUGGACUCAUGGUAGGAUAUCGGGAAGGAGGAAACCGAGAAGGGCCGGUGAGCA”, the “apparent Kd” value under setting [3] was 133 nM and the “apparent Kd” value under setting [4] came out at 77.5 nM.

“CACUCAGGCACAUGAGGAUCACCCAUGUCCCGGAAGCCGAGACAGGAUAUGUGCCUCGAAUGUGCACAGAAGGGUCUACUAUGU”: the “apparent Kd” value is 374 nM under setting [3] and 264 nM under setting [4].

Regarding “CGCUGUCACGCAGGAUAUGCAUUGGAUUACAAUGCAGAAGGGCGAUUACAUGAGGAUCACCCAUGUGUUGACAGUGAAGAAGAG”, the “apparent Kd” value by setting is: under setting [3], 1240 nM; under setting [4], 80.6 nM.

Consider “CGAUGACACAGUCAUCCAAUACGAACAUGAGGAUCACCCAUGUAGGAUAUGCUACUCAAAGAGUAGCAGAAGGACAUGUGCCUU”, for which the “apparent Kd” value by setting is: under setting [1], 38.4 nM; under setting [2], 159 nM.

For the sequence “AAAUUAAGAAGAGGAUAUUGACAUGAGGAUCACCCAUGUAUUUGGGAAUGUUUACUGAAUUCUUACGAGAAGGUUUACGAACUU”, the “apparent Kd” value was found to be 191 nM under setting [1] and 132 nM under setting [2].

As to “AUCAGCUCGUCAGGAUAUACGUCGCUGCGUCAGCAGUGUGGUAAGAUCACAUGAGGAUCACCCAUGUAGAAGGGACGAGCUGAU”, the “apparent Kd” value reads like this: under setting [1], 19.3 nM; under setting [2], 374 nM.

Consider “AAGGGACAUGAGGAUCACCCAUGUUCGAAAGACGAUGGAUCGCAGGAUAUCCAGUGUUAGAGAGAGGAGAAGGGUGAUCCUAUU”, for which the “apparent Kd” value is 36.3 nM under setting [3] and 27.7 nM under setting [4].

Take “AUGCUAUACGAAGGAUAUGGUUACAUGAGGAUCACCCAUGUUAUGAUUGGGUACAUGAAAAGGUUCCAGAAGGUCGUAUAGCUA”: the “apparent Kd” value under setting [1] worked out at 1210 nM and the “apparent Kd” value under setting [2] was 736 nM.

For the sequence “GCAGCAAUUUAAAACAUGAGGAUCACCCAUGUCGAGUGUUAUGAGGAUAUGCAUCGGAUGAAGAUGCAGAAGGCAUUGUGCUGC”, the “apparent Kd” value is 6.32 nM under setting [3] and 6.72 nM under setting [4].

With “AACGCACGAGAUGGCUGGGAUACUAAGGAUAUGACAUGAGGAUCACCCAUGUACGCGAUCCAUGGUCAGAAGGUAGUAAUUCGC”, the “apparent Kd” value under setting [1] was 37 nM and the “apparent Kd” value under setting [2] was found to be 91.2 nM.

As for “GUGGUGUAGAUACAGGAUAUGUUGCUCGUAACAUGAGGAUCACCCAUGUAUCUAUGAGAUUAAAUGCAGAAGGGUGCACACCACG”, the “apparent Kd” value was found to be 330 nM under setting [3] and 23.3 nM under setting [4].

As to “AAAGUUGGUAGGCCCUCGGAACAUGAGGAUCACCCAUGUAAGGAGGAUAUGCCCGGUACCCGCUGGCAGAAGGCCUUAUAAGAA”, the “apparent Kd” value under setting [1] was 28.2 nM and the “apparent Kd” value under setting [2] is 239 nM.

Regarding “AUUAUUGACGUAGGAUAUUGUUACAUGAGGAUCACCCAUGUUAUUUGGGAACUAGGAAUAUUUUACAAGAAGGACGUUGUUAAA”, the “apparent Kd” value was 74.9 nM under setting [3] and 92.1 nM under setting [4].

Regarding “GGGUACAUCGGAGGAUAUCAUGUAAAUACAUGAGGAUCACCCAUGUCGAUGGAGACAUCGGAGAUGGAGAAGGCCGAUGUACCG”, the “apparent Kd” value under setting [3] was determined as 538 nM and the “apparent Kd” value under setting [4] came to 102 nM.

With “UUUUUUAUCGUAGGAUAUAGGUUGAAUAAUAGACUAGAAGGACGUGACAUGAGGAUCACCCAUGUUUUUUAAGUGUCGAAGUGU”, the “apparent Kd” value was determined as 26.9 nM under setting [3] and 25.7 nM under setting [4].

Take “GGAUCUAUGUAGAAGGCUGUCUUAAAAUAGGACAGAGGAUAUACAUGAGGAUCACCCAUGUACUCCUUUAAAAGGAUCCAAAUA”: the “apparent Kd” value reads like this: under setting [1], 5.77 nM; under setting [2], 11 nM.

Turning to “UGGAUGGUAUGAGGAUAUGCGCGCGACACGCGCGCAGAAGGCAUGUCAAUAGACAUGAGGAUCACCCAUGUAUUAUCCAUCCAA”, the “apparent Kd” value runs as follows: under setting [3], 201 nM; under setting [4], 14.8 nM.

As to “UUGGAGUACGUAGGAUAUGUAGGAUAUUCCUACAUGAGGAUCACCCAUGUAAGCAUGGAAGAAGGACAGAAGGACGUGCUCCAU”, the “apparent Kd” value under setting [3] was 223 nM and the “apparent Kd” value under setting [4] came to 14.9 nM.

With “CUGACAGUGUAGCGCGUCUAGCCAGAGGAUAUCCACAUGAGGAUCACCCAUGUCAUGUCCUCGCGGGAGAAGGCUGGCUUGGCG”, the “apparent Kd” value was determined as 204 nM under setting [1] and 54.3 nM under setting [2].

Regarding “UUAACAUGAGGAUCACCCAUGUAUAGAUUGUUUAUUAGAAGUGAGGAUAUAUAUAAAAUUAGGUAGUAGAAGGCACUGGGUUUU”, the “apparent Kd” value reads like this: under setting [3], 30.5 nM; under setting [4], 31.9 nM.

Take “AGGUCAACCACAGGAUAUGGCUAGCAUAGCUAGCCAGAAGGGUGGUCGUAUCCAUGUAAAUACAUGAGGAUCACCCAUGUAUCC”: the “apparent Kd” value reads like this: under setting [3], 283 nM; under setting [4], 79.1 nM.

With “UUUUAACAUGAGGAUCACCCAUGUGAGGAUAUCGAAAUUUAUAUUUAUAUUAAUUAUACGAGAAGGCACAUUUU”, the “apparent Kd” value runs as follows: under setting [1], 79.2 nM; under setting [2], 104 nM.

On to “CAGAAGUCAGGAUAUGCAUGGCGGGACUUGCGUCGUGGCGUGCAGAAGGGACAUGAGGAUCACCCAUGUAAAGU”, for which the “apparent Kd” value is 53.5 nM under setting [1] and 69.7 nM under setting [2].

As for “AGGUAAGAGUUAAUUGUGACGGUGAGAAGGCAAAAGGUUGUGAUUAACAUGAGGAUCACCCAUGUUGAGGAUAUCACCACCUUC”, the “apparent Kd” value runs as follows: under setting [1], 6.95 nM; under setting [2], 8.81 nM.

For the sequence “UGGUACAUCAUAGGAUAUCGUGUGUAAACAUGAGGAUCACCCAUGUCAUACGAGAGUAUGUAGAUCGAGAAGGAUGAUGUACCU”, the “apparent Kd” value under setting [3] was determined as 18.1 nM and the “apparent Kd” value under setting [4] was 16.1 nM.

For “UUCGUGCAGCUUUGCUGUACGCGUACAUGAGGAUCACCCAUGUAGGAUAUAGUAGGCAAAGCUUACUAGAAGGAUAUAGUGAUC”, the “apparent Kd” value was 47.6 nM under setting [1] and 47.3 nM under setting [2].

As for “AUUAAACAUGAGGAUCACCCAUGUCAACAAAGUCGAGGAUAUGGGCAUAUUAUCUAAUAACCAGAAGGCGAAUAAU”, the “apparent Kd” value reads like this: under setting [3], 182 nM; under setting [4], 45.9 nM.

As to “GCACGAGACUAAGGAUAUGGAGUGUCAACAUAAAACAUGAGGAUCACCCAUGUAAAGAGUACGAUUCAGAAGGUAGAGACGUGC”, the “apparent Kd” value is, setting by setting: under setting [3], 41 nM; under setting [4], 23.6 nM.

As to “UAUAUAUAGUAAGGAUAUGUAAUUUUUUUAUAAACAGAAGGUACUGACAUGAGGAUCACCCAUGUUUUAGUGUGGGCAUGUAGA”, the “apparent Kd” value under setting [1] is 107 nM and the “apparent Kd” value under setting [2] worked out at 169 nM.

With “UUUCCUUGUGUGAGGAUAUACUUGUUUGUGUUUUUGUAGAAGGCACAUGAGGAUCACCCAUGUACUCUUUCCUG”, the “apparent Kd” value under setting [1] was 35.1 nM and the “apparent Kd” value under setting [2] worked out at 54.3 nM.

As for “GUGAACGGAGGAUAUAUAUGGGCAGCAUACGCUGCAGCUUCACAUGAGGAUCACCCAUGUAGAAGGCUGUACAC”, the “apparent Kd” value by setting is: under setting [1], 7.64 nM; under setting [2], 23.9 nM.

As to “AUUGACUGAGGAUAUUGUACUGCUGACAUGAGGAUCACCCAUGUAUGCUAACUCGGCCGUCGAGAAGGCAGUCAUG”, the “apparent Kd” value runs as follows: under setting [1], 29.2 nM; under setting [2], 17.3 nM.

On to “GGUUGGCGAGGAUAUACAUGAGGAUCACCCAUGUGGUCCUGUGGCUGGUCUUGCCUUUGUAGAAGGCGCGGGUC”, for which the “apparent Kd” value reads like this: under setting [1], 105 nM; under setting [2], 111 nM.

On to “UGUGUGUGGGCAGGAUAUACAUGAAUAUAUAUGAUGUAGUAUGAUGUAACAUGAGGAUCACCCAUGUAGAAGGGCCGGUGUAUG”, for which the “apparent Kd” value was found to be 122 nM under setting [1] and 140 nM under setting [2].

Turning to “CAUUAAUUAAUUAUAGUAUUUAUACAGGAUAUGUAACAUGAGGAUCACCCAUGUAUACAUGGGAAACAGAAGGGUAUUUAUAGA”, the “apparent Kd” value reads like this: under setting [1], 32 nM; under setting [2], 28.8 nM.

“GGGUACAUCGGAGGAUAUCAUGUAAAUACAUGAGGAUCACCCAUGUCGAUGGAGAUAUCGGAGAUUGAGAAGGCCGAUGUACCG”: the “apparent Kd” value by setting is: under setting [3], 102 nM; under setting [4], 9.9 nM.

Take “GGUACUCAAAGAGUACCAAUACGAACAUGAGGAUCACCCAUGUAGGAUAUGCUCAAAACGGAGUAGCAGAAGGACAUGUGCCUA”: the “apparent Kd” value under setting [1] turned out to be 12.7 nM and the “apparent Kd” value under setting [2] stood at 32.2 nM.

For “CCCUCACAUGAGGAUCACCCAUGUCAGGAUAUCUAGUCAGACAGUGUAGCACUAAUGAAGAGAAGGGACGUAUG”, the “apparent Kd” value is, setting by setting: under setting [1], 25.6 nM; under setting [2], 26.8 nM.

Regarding “GGAGAUUACUCAGGAUAUCGCUAGACCGACAUGAGGAUCACCCAUGUGGGUGACGCGGUGGGCUACGAGAAGGGAGAAGUGCCC”, the “apparent Kd” value reads like this: under setting [1], 11.5 nM; under setting [2], 11.7 nM.

For “AAAAAGGCAGGAUAUACAUGAGGAUCACCCAUGUUAAAAAAAAAAAAAAAAAAAAAGUGUAGAAGGGCCAAAAA”, the “apparent Kd” value amounted to 55.6 nM under setting [1] and 55 nM under setting [2].

In the case of “GUGUACAGAGGAUAUGCACGAGUAGUUACGAAAGUAACUACACAUGAGGAUCACCCAUGUAGAAGGCUGUACAC”, the “apparent Kd” value is, setting by setting: under setting [1], 13.2 nM; under setting [2], 16.9 nM.

Take “GGGUUACAUGAGGAUCACCCAUGUGAGGAUAUGAUACUAUGUACUUCGGUACAUAGUAUCAGAAGGCACAUAAA”: the “apparent Kd” value worked out at 124 nM under setting [1] and 122 nM under setting [2].

Regarding “CAAAACAUCUCCGUGUUUGUCGAACAUGAGGAUCACCCAUGUAGAAGGCAUCGCGCGACGCAGGAUGAGGAUAUACGCUGGAUG”, the “apparent Kd” value under setting [1] worked out at 6.43 nM and the “apparent Kd” value under setting [2] is 11 nM.

As for “CAGCGUACCAGAGGAUAUGAUUGUGGGUAAAGAGCGCUUAGGUGGCUACAUGAGGAUCACCCAUGUCAGAAGGCUGGAGUUCAA”, the “apparent Kd” value came out at 279 nM under setting [1] and 129 nM under setting [2].

Take “ACAUGAGGAUCACCCAUGUUUACAUGGAUUAUUAAUCUUGGAUAGGAUAUGUUAGUUAAGUAUUUACAGAAGGAUCAAUUCCUU”: the “apparent Kd” value under setting [1] was found to be 27.7 nM and the “apparent Kd” value under setting [2] stood at 20.2 nM.
